Published values of several laboratories.
Protocols differ between the studies behind these lines.
Target: Ankyrin repeat and protein kinase domain-containing protein 1 (ANKK1, Homo sapiens, UniProt Q8NFD2)
Residues used in one study (Q8NFD2 1-765): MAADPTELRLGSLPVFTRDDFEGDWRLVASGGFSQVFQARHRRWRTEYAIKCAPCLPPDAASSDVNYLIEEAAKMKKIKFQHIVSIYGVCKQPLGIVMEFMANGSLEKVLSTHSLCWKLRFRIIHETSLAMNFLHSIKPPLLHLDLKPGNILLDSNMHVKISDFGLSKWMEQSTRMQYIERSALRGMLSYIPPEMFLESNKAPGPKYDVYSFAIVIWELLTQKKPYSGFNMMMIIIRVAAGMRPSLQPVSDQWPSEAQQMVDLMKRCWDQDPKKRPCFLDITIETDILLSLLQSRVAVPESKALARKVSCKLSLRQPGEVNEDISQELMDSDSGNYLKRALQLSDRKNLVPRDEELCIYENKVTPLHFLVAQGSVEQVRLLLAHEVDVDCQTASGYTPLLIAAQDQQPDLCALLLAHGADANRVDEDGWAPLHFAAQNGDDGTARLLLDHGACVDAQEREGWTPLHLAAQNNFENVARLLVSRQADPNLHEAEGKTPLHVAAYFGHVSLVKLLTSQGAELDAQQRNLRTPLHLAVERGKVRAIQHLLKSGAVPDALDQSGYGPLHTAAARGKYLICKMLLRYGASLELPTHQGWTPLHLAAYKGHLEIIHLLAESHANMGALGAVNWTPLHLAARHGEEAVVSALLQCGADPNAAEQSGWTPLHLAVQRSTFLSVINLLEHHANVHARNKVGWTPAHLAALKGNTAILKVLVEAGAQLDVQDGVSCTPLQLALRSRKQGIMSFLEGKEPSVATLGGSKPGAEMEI

| Structure (SMILES) | test | setting | remaining binding [%] |
| --- | --- | --- | --- |
| CN(c1nccc(-c2cnn3ncccc23)n1)C1CC1 | binding | 1 µM | 100 |
| COc1ccc2cc(OCC3(C(=O)O)CN(C(=O)c4ccc(F)cc4)C3)ccc2c1 | cell-free assay, competition with immobilised ligand | 1 µM | 86 |
| Nc1ncc2c(n1)-c1c([nH]c3ccc(C#CC4CC4)cc13)CCCC2 | binding, competition with immobilised ligand | 1 µM | 85 |
| c1cnn2ncc(-c3ccnc(N4CCC45COC5)n3)c2c1 | binding | 1 µM | 72 |
| O=C(N1CCS(=O)(=O)CC1)N1C[C@H](c2ccc(OC(F)(F)F)cc2)C[C@H](c2nc(C3CC3)no2)C1 | cell-free assay, competition with immobilised ligand | 1 µM | 100 |
| N[C@@H]1CCN(c2nccc(-c3cnn4ncccc34)n2)C1 | binding | 1 µM | 100 |
| O=C(Nc1c[nH]nc1C(=O)NC1CCNCC1)c1cc(F)cc(F)c1 | binding, competition with immobilised ligand | 1 µM | 100 |
| COc1cnc(Nc2cccc(S(N)(=O)=O)c2)nc1N1CCN(c2ccccc2)CC1 | binding, competition with immobilised ligand | 1 µM | 97 |
| Cc1cnc(Nc2ccc(C(=O)N3CCC(N4CCCC4)CC3)cc2)nc1-c1cc2ccccc2s1 | binding, competition with immobilised ligand | 1 µM | 62 |
| CC1=C(C#N)C(c2ccc3c(c2)c(NC(=O)c2ccccc2C)nn3C)C(C#N)=C(C)N1 | cell-free assay, competition with immobilised ligand | 1 µM | 92 |
| Cc1cnn2ncc(-c3ccnc(N(C)C)n3)c2c1 | binding | 1 µM | 100 |
| CCC(=O)N[C@@H]1CC[C@H](C(=O)N(C)c2ccc(-c3nc4ccccc4o3)cc2)C1 | cell-free assay, competition with immobilised ligand | 1 µM | 100 |
| O=C(NCCCN1CCOCC1)c1ccc(Nc2ncc(Cl)c(-c3ccc(Cl)s3)n2)cc1 | binding, competition with immobilised ligand | 1 µM | 77 |
| C[C@H]1CCN(c2nccc(-c3cnn4ncccc34)n2)C1 | binding | 1 µM | 83 |
| O=C(c1ccc(Nc2ncc(Cl)c(-c3cc4ccccc4s3)n2)cc1)N1CCC(N2CCCC2)CC1 | binding, competition with immobilised ligand | 1 µM | 62 |
| CO[C@@H](C)c1c(Nc2ccc([C@@H](N(C)C(=O)C3CCS(=O)(=O)CC3)C(F)(F)F)cc2)cnc2cc(Cl)nn12 | cell-free assay, competition with immobilised ligand | 1 µM | 100 |
| CN(C)c1nccc(-c2cnn3ncccc23)n1 | binding | 1 µM | 100 |
| CCN1CCN(Cc2ccc(C(=O)Nc3ccc(C)c(Oc4ccc5c(c4)CC(=O)N5)c3)cc2C(F)(F)F)CC1 | binding, competition with immobilised ligand | 1 µM | 100 |
| O=c1nc(-c2ccccn2)sc2ccccc12 | binding, competition with immobilised ligand | 1 µM | 100 |
| COc1cnc(Nc2cccc(S(N)(=O)=O)c2)nc1N1CCN(c2ccccc2)C(=O)C1 | binding, competition with immobilised ligand | 1 µM | 82 |
| FC(F)(F)Oc1cccc(-c2cnc3ccc(-c4ccncc4)nn23)c1 | cell-free assay, competition with immobilised ligand | 5 µM | 70 |
